For data set [1], the target named is T1, CYP2C19 (Homo sapiens, UniProt P33261). Briefly: (§1) Reversible inhibition of CYP2C19 in human liver microsomes at 10 uM after 20 mins in presence of NADPH by LC-MS/MS analysis. Type of data set: ADME. As to conditions: liver microsomes. (In general: Liver microsomes are a subcellular fraction often used to study metabolism.)
The target in data set [2] is T2, Cytochrome P450 2C9 (Homo sapiens, UniProt P11712). Briefly: (§2) Time dependent irreversible inhibition of CYP2C9 in human liver microsomes at 10 uM preincubated with compound followed by NADPH addition by LC-MS/MS analysis. Type of data set: ADME. To be noted: microsomes, 10 µM. The procedure, abridged:
(§3)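 HLM (0.2 mg/ml) with 10 µM compound were preincubated 0, 5, 10 or 20 min at 37°C with 1 mM NADPH or PBS. Substrate cocktail (halved concentrations) plus NADPH was then added for 10 min. Metabolites were measured by LC-MS/MS. Kobs is the slope of relative activity versus preincubation time.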

In a further data set the test system is NCI-H1993. Briefly: Growth inhibition of human NCI-H1993 cells after 72 hrs by CCK-8 assay. Type of data set: functional, cell-based. As to conditions: Homo sapiens, NCI-H1993, 72 h; call rule not given here.
For another data set, the system named is SNU-5. Briefly: Growth inhibition of human SNU5 cells after 72 hrs by CCK-8 assay. Type of data set: functional, cell-based. To be noted: Homo sapiens, SNU-5, 72 h.
Data set [3] can be described thus: Intrinsic clearance in human liver microsomes assessed per mg protein at 1 uM preincubated for 5 mins followed by NADPH addition measured after 5 to 30 mins by LC-MS/MS analysis. Type of data set: ADME, microsome. To be noted: read-out: CLH. The procedure, abridged: (§4)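 Microsomes (0.5 mg/ml) with 1 µM compound were preincubated 5 min at 37°C in 100 mM phosphate buffer pH 7.4, then started with 1 mM NADPH. Samples were taken at 0, 5, 10 and 30 min, quenched with acetonitrile/tinidazole and run by LC-MS/MS. CLint = k / microsomal protein concentration. Midazolam was the positive control.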

The nature of data set [4]: Intrinsic clearance in rat liver microsomes assessed per mg protein at 1 uM preincubated for 5 mins followed by NADPH addition measured after 5 to 30 mins by LC-MS/MS analysis. Type of data set: ADME, microsome. To be noted: read-out: CLH. The procedure, abridged:
as §4

Data set [5] in a line: (§5) Drug recovery in human liver microsomes at 1 uM measured after 30 mins by LC-MS/MS analysis. As to conditions: liver microsomes, read-out: Drug recovery. Type of data set: ADME, microsome. The procedure, abridged: (§6)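 Liver microsomes (0.5 mg/ml) were incubated with 1 µM compound at 37°C in 100 mM phosphate buffer pH 7.4 without NADPH for 30 min. Reactions were quenched with acetonitrile/tinidazole internal standard and analysed by LC-MS/MS. Recovery (%) was taken from the compound/internal standard peak area ratio.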

For data set [6], the system named is Liver. Briefly: (§7) Drug recovery in rat liver microsomes at 1 uM measured after 30 mins by LC-MS/MS analysis. Type of data set: ADME, microsome. As to conditions: microsomes, 0.5 h, 1 µM.
For data set [7], the target named is T3, CYP2C9 (Homo sapiens, UniProt P11712). The data set can be described thus: (§8) Reversible inhibition of CYP2C9 in human liver microsomes at 10 uM after 20 mins by in presence of NADPH LC-MS/MS analysis. Type of data set: ADME. As to conditions: liver microsomes.
T3 sequence (P11712 whole entry): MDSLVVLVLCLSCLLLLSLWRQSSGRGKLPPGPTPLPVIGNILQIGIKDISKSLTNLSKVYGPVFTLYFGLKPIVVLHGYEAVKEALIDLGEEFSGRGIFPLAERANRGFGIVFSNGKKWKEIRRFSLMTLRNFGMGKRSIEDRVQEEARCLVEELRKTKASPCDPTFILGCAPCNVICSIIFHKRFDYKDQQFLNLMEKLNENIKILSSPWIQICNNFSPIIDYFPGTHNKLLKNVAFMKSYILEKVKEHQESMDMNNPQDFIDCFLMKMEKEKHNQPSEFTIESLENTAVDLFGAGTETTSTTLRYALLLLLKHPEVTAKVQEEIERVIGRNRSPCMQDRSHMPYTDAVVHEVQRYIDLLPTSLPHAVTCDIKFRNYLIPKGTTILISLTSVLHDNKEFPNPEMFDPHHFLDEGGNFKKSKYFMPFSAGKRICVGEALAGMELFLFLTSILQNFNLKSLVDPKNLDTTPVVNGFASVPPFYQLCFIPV
Data set [8] deals with T4, CYP3A4 (Homo sapiens, UniProt P08684). Briefly: (§9) Reversible inhibition of CYP3A4 in human liver microsomes at 10 uM after 20 mins in presence of NADPH by LC-MS/MS analysis. Type of data set: ADME. As to conditions: liver microsomes.
T4 sequence (P08684 whole entry): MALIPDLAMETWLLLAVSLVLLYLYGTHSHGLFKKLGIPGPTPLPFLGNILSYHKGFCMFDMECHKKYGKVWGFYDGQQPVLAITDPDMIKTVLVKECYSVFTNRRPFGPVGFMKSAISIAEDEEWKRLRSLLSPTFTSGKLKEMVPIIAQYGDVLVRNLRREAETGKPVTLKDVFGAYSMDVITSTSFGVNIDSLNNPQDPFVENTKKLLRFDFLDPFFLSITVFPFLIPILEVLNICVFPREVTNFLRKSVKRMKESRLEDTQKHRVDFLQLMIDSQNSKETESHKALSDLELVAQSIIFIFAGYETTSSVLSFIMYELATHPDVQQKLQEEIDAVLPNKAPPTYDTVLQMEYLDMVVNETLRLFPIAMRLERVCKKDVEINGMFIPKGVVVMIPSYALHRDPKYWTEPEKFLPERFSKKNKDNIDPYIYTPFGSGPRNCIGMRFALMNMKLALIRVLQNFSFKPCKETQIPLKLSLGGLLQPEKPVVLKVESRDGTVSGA
The target of data set [9] is T5, CYP2D6 (Homo sapiens, UniProt P10635). Briefly: (§10) Reversible inhibition of CYP2D6 in human liver microsomes at 10 uM after 20 mins in presence of NADPH by LC-MS/MS analysis. Type of data set: ADME. To be noted: liver microsomes.
T5 sequence (P10635 whole entry): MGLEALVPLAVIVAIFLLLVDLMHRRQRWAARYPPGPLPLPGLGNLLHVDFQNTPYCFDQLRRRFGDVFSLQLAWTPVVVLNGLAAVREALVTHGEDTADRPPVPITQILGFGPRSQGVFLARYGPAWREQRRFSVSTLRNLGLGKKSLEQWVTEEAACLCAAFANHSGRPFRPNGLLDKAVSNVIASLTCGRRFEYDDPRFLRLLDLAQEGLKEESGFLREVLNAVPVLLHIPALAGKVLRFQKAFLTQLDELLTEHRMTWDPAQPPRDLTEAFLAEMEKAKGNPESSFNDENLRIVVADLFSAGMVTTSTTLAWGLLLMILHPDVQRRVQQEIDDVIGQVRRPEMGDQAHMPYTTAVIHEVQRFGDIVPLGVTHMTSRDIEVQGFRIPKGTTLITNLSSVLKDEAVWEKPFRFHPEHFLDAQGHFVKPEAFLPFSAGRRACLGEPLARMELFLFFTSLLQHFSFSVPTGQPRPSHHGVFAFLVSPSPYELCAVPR
The target of data set [10] is T6, CYP1A2 (Homo sapiens, UniProt P05177).
T6 sequence (P05177 whole entry): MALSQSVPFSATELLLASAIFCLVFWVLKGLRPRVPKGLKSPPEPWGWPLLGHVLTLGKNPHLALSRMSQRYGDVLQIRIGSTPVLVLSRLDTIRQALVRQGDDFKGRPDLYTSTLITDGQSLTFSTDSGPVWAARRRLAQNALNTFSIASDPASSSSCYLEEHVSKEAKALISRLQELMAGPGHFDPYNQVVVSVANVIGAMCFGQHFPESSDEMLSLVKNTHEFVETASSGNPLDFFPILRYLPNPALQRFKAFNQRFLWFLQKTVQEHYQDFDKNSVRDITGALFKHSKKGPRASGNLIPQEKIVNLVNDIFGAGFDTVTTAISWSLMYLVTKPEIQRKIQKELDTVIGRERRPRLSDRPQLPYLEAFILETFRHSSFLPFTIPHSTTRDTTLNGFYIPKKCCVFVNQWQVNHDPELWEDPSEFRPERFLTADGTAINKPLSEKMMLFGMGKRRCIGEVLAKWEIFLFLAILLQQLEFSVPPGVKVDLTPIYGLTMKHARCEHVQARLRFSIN
Briefly: Reversible inhibition of CYP1A2 in human liver microsomes at 10 uM after 20 mins in presence of NADPH by LC-MS/MS analysis. Type of data set: ADME.

For data set [11], the target named is T7, Cytochrome P450 3A4 (Homo sapiens, UniProt P08684). The data set can be described thus: (§11) Time dependent irreversible inhibition of CYP3A4 in human liver microsomes at 10 uM preincubated with compound followed by NADPH addition by LC-MS/MS analysis. As to conditions: microsomes, 10 µM. Type of data set: ADME. The procedure, abridged: as §3
T7 sequence (P08684 whole entry): as the sequence (P08684 whole entry) above
For data set [12], the target named is T8, Cytochrome P450 2D6 (Homo sapiens, UniProt P10635). Briefly: (§12) Time dependent irreversible inhibition of CYP2D6 in human liver microsomes at 10 uM preincubated with compound followed by NADPH addition by LC-MS/MS analysis. Type of data set: ADME. As to conditions: microsomes, 10 µM. The procedure, abridged:
as §3

The next data set has as its target Cytochrome P450 1A2 (Homo sapiens, UniProt P05177). The data set can be described thus: (§13) Time dependent irreversible inhibition of CYP1A2 in human liver microsomes at 10 uM preincubated with compound followed by NADPH addition by LC-MS/MS analysis. Type of data set: ADME. To be noted: microsomes, 10 µM. The procedure, abridged: as §3
Data set [13] can be described thus: Drug recovery in monkey liver microsomes at 1 uM measured after 30 mins by LC-MS/MS analysis.
The nature of data set [14]: Intrinsic clearance in monkey liver microsomes assessed per mg protein at 1 uM preincubated for 5 mins followed by NADPH addition measured after 5 to 30 mins by LC-MS/MS analysis. To be noted: liver microsomes; read-out: CLH.
Data set [15] relates to Liver. Described as §5. Type of data set: ADME, microsome. To be noted: microsomes, 0.5 h, 1 µM. The procedure, abridged:
as §6

Data set [16] in a line: as §7. Type of data set: ADME, microsome. As to conditions: liver microsomes, read-out: Drug recovery.
A further data set addresses Cytochrome P450 2C19 (Homo sapiens, UniProt P33261). The data set is described as §1. Type of data set: ADME. As to conditions: microsomes, 20 min, 10 µM.
For data set [17], the target named is T3, CYP2C9. The data set is described as §2. Type of data set: ADME. As to conditions: liver microsomes. The procedure, abridged: as §3
The target in data set [18] is T2, Cytochrome P450 2C9. The description is as §8. Type of data set: ADME. As to conditions: microsomes, 20 min, 10 µM.
Data set [19] deals with T7, Cytochrome P450 3A4. The data set is described as §9. Type of data set: ADME. To be noted: microsomes, 20 min, 10 µM.
Data set [20] concerns the target T8, Cytochrome P450 2D6. The description is as §10. As to conditions: microsomes, 20 min, 10 µM. Type of data set: ADME.
Data set [21] has as its target T1, CYP2C19. Briefly: Time dependent irreversible inhibition of CYP2C19 in human liver microsomes at 10 uM preincubated with compound followed by NADPH addition by LC-MS/MS analysis. Type of data set: ADME. The procedure, abridged:
as §3

For data set [22], the target named is T4, CYP3A4. The description is as §11. As to conditions: liver microsomes. Type of data set: ADME. The procedure, abridged:
as §3

Data set [23] concerns the target T5, CYP2D6. The description is as §12. Type of data set: ADME. To be noted: liver microsomes. The procedure, abridged: as §3
For data set [24], the target named is T6, CYP1A2. The description is as §13. Type of data set: ADME. As to conditions: liver microsomes. The procedure, abridged: as §3

T2 sequence (P11712 whole entry): as the sequence (P11712 whole entry) above
T1 sequence (P33261 whole entry): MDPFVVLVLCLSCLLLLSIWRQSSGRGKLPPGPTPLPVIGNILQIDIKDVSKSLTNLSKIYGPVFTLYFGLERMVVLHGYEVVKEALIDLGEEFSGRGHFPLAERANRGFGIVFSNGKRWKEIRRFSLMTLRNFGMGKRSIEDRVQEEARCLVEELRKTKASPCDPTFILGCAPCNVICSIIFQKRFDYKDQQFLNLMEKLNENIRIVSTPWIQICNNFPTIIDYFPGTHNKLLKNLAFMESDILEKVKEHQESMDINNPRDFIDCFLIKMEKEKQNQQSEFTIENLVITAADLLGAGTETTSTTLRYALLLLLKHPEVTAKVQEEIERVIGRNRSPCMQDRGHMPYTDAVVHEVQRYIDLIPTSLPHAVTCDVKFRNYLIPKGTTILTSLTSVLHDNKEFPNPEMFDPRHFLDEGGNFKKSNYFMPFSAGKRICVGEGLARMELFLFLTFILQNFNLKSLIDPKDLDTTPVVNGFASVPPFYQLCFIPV
T8 sequence (P10635 whole entry): as the sequence (P10635 whole entry) above
Chain of Cytochrome P450 2C19 (P33261 whole entry): as the sequence (P33261 whole entry) above

As a reminder, the inhibition is the relative decrease from the control value, in per cent. One may read the IC50 as the concentration that inhibits the measured activity by half. Take `CC(c1ccc2ncc(-c3cnn(C)c3)cc2c1)n1nnc2ncc(-c3ccc(C(N)=O)c(F)c3)nc21` (stereo unspecified): the inhibition at 20 min, 10 µM on CYP2C19 [1], at CYP2C9 [7], at CYP3A4 [8], on CYP2D6 [9] and on CYP1A2 [10] was < 50% in each case. Besides, the TDI entry at Cytochrome P450 2C9 [2], at Cytochrome P450 3A4 [11], at Cytochrome P450 2D6 [12] and on Cytochrome P450 1A2 was “Active” each time. The IC50 turned out to be 0.9 nM with NCI-H1993 and 0.7 nM in the data set with SNU-5. Further, the microsomal CLint at 1 µM in data set [3] was 3 µL/min/mg; in data set [4], 10 µL/min/mg; in data set [14], 30 µL/min/mg. The remaining at 0.5 h, 1 µM is 120% in [5] and 98% in [13]. In the data set with Liver [6], this compound registered a Drug recovery of 128%.

Turning to `CC(c1ccc2ncc(-c3cnn(C)c3)cc2c1)n1nnc2ncc(-c3cnn(C)c3)nc21` (stereo unspecified), in the data set with SNU-5, half-maximal inhibition (IC50) was put at 0.5 nM. Besides, the microsomal CLint at 1 µM stood at 12 µL/min/mg in [3], 22 µL/min/mg in data set [4] and 42 µL/min/mg in data set [14]. The Drug recovery with Liver [15] was 123%. In addition, the remaining at 0.5 h, 1 µM in [16] is 115%; in data set [13] it was 79%.

`CC(c1c(F)cc2ncc(-c3cnn(C)c3)cc2c1F)n1nnc2ncc(-c3ccncc3)nc21` (stereo unspecified): the “inhibition (INH)” value on Cytochrome P450 2C19, on Cytochrome P450 2C9 [18], on Cytochrome P450 3A4 [19] and at Cytochrome P450 2D6 [20] was “Active” in each case. The inhibition at 10 µM at CYP2C9 [17], at CYP2C19 [21], on CYP3A4 [22], at CYP2D6 [23] and at CYP1A2 [24] was < 50% each time. Further, the figures for the IC50 in the data set on NCI-H1993 and in the data set on SNU-5 were 0.2 nM and 1.2 nM, respectively. In addition, the results for the microsomal CLint at 1 µM in data set [3], in data set [4] and in data set [14] were 9 µL/min/mg, 26 µL/min/mg and 106 µL/min/mg, respectively. In addition, the remaining at 0.5 h, 1 µM came out at 101% in data set [5], 98% in data set [16] and 99% in data set [13].

The values are drawn from ChEMBL document CHEMBL4020721 (Eur J Med Chem, 2017).
